Measured values gathered from unrelated publications.
Each line is one published result; the experiments were not run side by side.
Target: Acetylcholinesterase (ACHE, Homo sapiens, UniProt P22303)
Effect on: enzyme activity
Action: inhibitor

For `CC(=O)c1c(C)c2cnc(Nc3ccc(C4CCN(CCS(C)(=O)=O)CC4)cn3)nc2n(C2CCCC2)c1=O`, the IC50 was 0.25 µM.
For `O=c1cc(CSc2ccc(N=Cc3ccc(Br)cc3)cc2)occ1O`, the IC50 was 0.57 µM (Ellman).
`CC(C)c1cc2c(c(O)c1O)[C@@]13CCCC(C)(C)[C@@H]1[C@H](OC3=O)[C@H]2O` has an IC50 of 0.000734 µM.
The IC50 of `O=c1cc(CSc2ccc(N=Cc3ccc(O)cc3)cc2)occ1O` is reported as 5.06 µM (Ellman).
With `COc1cc(-c2nc3ccccc3s2)cc(NC(C)=O)c1OCC(=O)N[C@H](C(=O)O)C(C)C` the IC50 was > 271 µM (Ellman).
For `CC(C)c1cc2c(c(O)c1O)[C@@]1(C(=O)O)CCCC(C)(C)[C@@H]1CC2`, the IC50 was 0.00078 µM.
The IC50 of `CCc1cccc(C)c1NC(=O)CSc1nnc(COc2ccc3ccccc3c2)n1-c1ccccc1` is reported as 1.42 µM (Ellman).
`O=c1cc(CSc2ccc(N=Cc3cccc(Cl)c3)cc2)occ1O` has an IC50 of 13.2 µM (Ellman).
For `CC[C@H](C)[C@@H](NC(=O)COc1c(NC(C)=O)cc(-c2nc3ccccc3s2)cc1OC)C(=O)O`, the IC50 was > 264 µM (Ellman).
`CCOc1cccc(NC(=O)CSc2nnc(COc3ccc4ccccc4c3)n2-c2ccccc2)c1` has an IC50 of 1.15 µM (Ellman).
For `COc1cc(-c2nc3ccccc3s2)cc2c1OCC(=O)N2CC(=O)N[C@@H](Cc1ccccc1)C(=O)O`, the IC50 was > 247 µM (Ellman).
With `Cc1ccc(NC(=O)CSc2nnc(COc3ccc4ccccc4c3)n2-c2ccccc2)c(C)c1` the IC50 was 0.697 µM (Ellman).
With `O=c1cc(CSc2ccc(N=Cc3ccc([N+](=O)[O-])cc3)cc2)occ1O` the IC50 was 8.38 µM (Ellman).
The IC50 of `O=C(CSc1nnc(COc2ccc3ccccc3c2)n1-c1ccccc1)Nc1ccccc1` is reported as 1.87 µM (Ellman).
`O=c1cc(CSc2ccc(N=Cc3ccc(Cl)cc3)cc2)occ1O` has an IC50 of 1.33 µM (Ellman).
With `COc1cc(-c2nc3ccccc3s2)cc2c1OCC(=O)N2CC(=O)N[C@H](C(=O)O)C(C)C` the IC50 was > 273 µM (Ellman).
